Results: ChEMBL document CHEMBL4610112, “Novel Pyrrolopyridone Bromodomain and Extra-Terminal Motif (BET) Inhibitors Effective in Endocrine-Resistant ER+ Breast Cancer with Acquired Resistance to Fulvestrant and Palbociclib” (J Med Chem, 2020)
Active and inactive are the calls of the source.

Assays:
[1] = tested on: MCF7:TAM1; test: Growth inhibition of tamoxifen-resistant human MCF7:TAM1 cells measured after 5 days by Hoechst 33342 dye based imaging analysis; format: functional, cell-based
Summary of the method: (§1)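 Cells seeded at 2000/well in their maintenance medium, treated once the next day with compound (0.1 nM–10 μM; 0.1% DMSO final). Day 5 Hoechst 33342 staining with imaging count. Survival normalized to DMSO (100%) and JQ1 3 μM (0%). IC50 given as mean ± SEM from at least two passages, each in triplicate.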

[2] = tested on: MCF7:CFR; test: Up regulation of APAF1 gene expression in fulvestrant-resistant human MCF7:CFR cells at 100 nM measured after 24 hrs; format: functional, cell-based
Summary of the method: (§2)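 MCF-7:CFR cells (fulvestrant-resistant, kept in 200 nM fulvestrant in phenol red-free stripped RPMI-1640) treated with 100 nM compound or DMSO (0.01%) for 24 h. RNA extracted and RNA-seq performed, expression reported as log2 fold change versus vehicle.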

[3] = tested on: MCF7:CFR; test: Down regulation of BCL2 gene expression in fulvestrant-resistant human MCF7:CFR cells at 100 nM measured after 24 hrs; format: functional, cell-based
Summary of the method: (§3)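 MCF-7:CFR cells were treated with compound at 100 nM or DMSO (0.01%) for 24 h. RNA extracted and RNA-seq performed. Output given as log2 fold change versus vehicle.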

[4] = tested on: MCF7:CFR; test: Down regulation of BCAS1 gene expression in fulvestrant-resistant human MCF7:CFR cells at 100 nM measured after 24 hrs; format: functional, cell-based; summary of the method: as §3
[5] = tested on: MCF7:CFR; test: Down regulation of HIST1H3B gene expression in fulvestrant-resistant human MCF7:CFR cells at 100 nM measured after 24 hrs; format: functional, cell-based; summary of the method: as §3
[6] = tested on: MCF7:CFR; test: Down regulation of ERBB3 gene expression in fulvestrant-resistant human MCF7:CFR cells at 100 nM measured after 24 hrs; format: functional, cell-based; summary of the method: as §3
[7] = tested on: MCF7:CFR; test: Down regulation of PARP10 gene expression in fulvestrant-resistant human MCF7:CFR cells at 100 nM measured after 24 hrs; format: functional, cell-based; summary of the method: as §3
[8] = species: Homo sapiens; test: Growth inhibition of tamoxifen-resistant human MCF7:5C cells measured after 5 days by Hoechst 33342 dye based imaging analysis; format: functional; summary of the method: as §1
[9] = tested on: MCF7:CFR; test: Down regulation of c-MET gene expression in fulvestrant-resistant human MCF7:CFR cells at 100 nM measured after 24 hrs; format: functional, cell-based; summary of the method: as §3
[10] = tested on: MCF7:CFR; test: Up regulation of CDKN1B gene expression in fulvestrant-resistant human MCF7:CFR cells at 100 nM measured after 24 hrs; format: functional, cell-based
Summary of the method: (§4)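 MCF-7:CFR cells exposed to compound at 100 nM, with DMSO (0.01%) as control, for 24 h. RNA extracted and analysed by RNA-seq. Values are log2-fold changes in gene expression against the vehicle control.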

[11] = tested on: MCF7:CFR; test: Down regulation of ZMYND8 gene expression in fulvestrant-resistant human MCF7:CFR cells at 100 nM measured after 24 hrs; format: functional, cell-based; summary of the method: as §3
[12] = species: Homo sapiens; test: Growth inhibition of tamoxifen and palbociclib-resistant human MCF7:CPR cells measured after 5 days by Hoechst 33342 dye based imaging analysis; format: functional; summary of the method: as §1
[13] = tested on: MCF7:CFR; test: Down regulation of KRT83 gene expression in fulvestrant-resistant human MCF7:CFR cells at 100 nM measured after 24 hrs; format: functional, cell-based; summary of the method: as §3
[14] = tested on: MCF7:CFR; test: Down regulation of NUPR1 gene expression in fulvestrant-resistant human MCF7:CFR cells at 100 nM measured after 24 hrs; format: functional, cell-based; summary of the method: as §3
[15] = tested on: MCF7:TAM1; test: Antitumor activity against human MCF7:TAM1 cells xenografted in ovariectomized athymic Nude-Foxn1 mouse assessed as tumor growth inhibition at 30 mg/kg/day, po administered via gavage for 4 weeks in presence of fulvestrant; format: functional, organism-based
Summary of the method: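 MCF-7:Tam1 tumours established in 4–6 week old female ovariectomized athymic nude mice given daily tamoxifen 1.5 mg/mouse. […] Fulvestrant 1 (mg/mouse)/week sc. Tumour volume measured weekly by calipers as length × width² × π/6.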

[16] = tested on: MCF7:CFR; test: Up regulation of RIPK1 gene expression in fulvestrant-resistant human MCF7:CFR cells at 100 nM measured after 24 hrs; format: functional, cell-based; summary of the method: as §2
[17] = tested on: MCF7:CFR; test: Up regulation of CASP6 gene expression in fulvestrant-resistant human MCF7:CFR cells at 100 nM measured after 24 hrs; format: functional, cell-based; summary of the method: as §2
[18] = tested on: MCF7:CFR; test: Down regulation of BCL2L1 gene expression in fulvestrant-resistant human MCF7:CFR cells at 100 nM measured after 24 hrs; format: functional, cell-based; summary of the method: as §3
[19] = species: Homo sapiens; test: Growth inhibition of tamoxifen-sensitive human MCF7:WS8 cells measured after 5 days by Hoechst 33342 dye based imaging analysis; format: functional; summary of the method: as §1
[20] = tested on: T47D; test: Growth inhibition of tamoxifen-sensitive human T47D cells measured after 5 days by Hoechst 33342 dye based imaging analysis; format: functional, cell-based; summary of the method: as §1
[21] = species: Homo sapiens; test: Growth inhibition of human T47D:TDG cells harboring ESR1 D538G mutant measured after 5 days by Hoechst 33342 dye based imaging analysis; format: functional; summary of the method: as §1
[22] = tested on: MCF7:CFR; test: Up regulation of CASP3 gene expression in fulvestrant-resistant human MCF7:CFR cells at 100 nM measured after 24 hrs; format: functional, cell-based; summary of the method: as §2
[23] = tested on: MCF7:CFR; test: Down regulation of c-MYC gene expression in fulvestrant-resistant human MCF7:CFR cells at 100 nM measured after 24 hrs; format: functional, cell-based; summary of the method: as §4
[24] = tested on: MCF7:CFR; test: Up regulation of CASP9 gene expression in fulvestrant-resistant human MCF7:CFR cells at 100 nM measured after 24 hrs; format: functional, cell-based; summary of the method: as §2
[25] = tested on: MCF7:CFR; test: Down regulation of IFI44L gene expression in fulvestrant-resistant human MCF7:CFR cells at 100 nM measured after 24 hrs; format: functional, cell-based; summary of the method: as §3
[26] = tested on: MCF7:CFR; test: Down regulation of NRAS gene expression in fulvestrant-resistant human MCF7:CFR cells at 100 nM measured after 24 hrs; format: functional, cell-based; summary of the method: as §3
[27] = tested on: MCF7:CFR; test: Down regulation of IGFBP5 gene expression in fulvestrant-resistant human MCF7:CFR cells at 100 nM measured after 24 hrs; format: functional, cell-based; summary of the method: as §3
[28] = tested on: MCF7:CFR; test: Growth inhibition of fulvestrant-resistant human MCF7:CFR cells at 1 to 30 nM treated for 3 hrs followed by compound washout and measured after 5 days by Hoechst 33342 dye based imaging analysis; format: functional, cell-based
Summary of the method: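 MCF-7:CFR cells grown 2 days in phenol red-free RPMI/10% charcoal-dextran FBS, then seeded at 2000 cells/well. Treated next day; medium replaced with normal growth medium after 3 h. On day 5, cells stained with Hoechst 33342 and counted by imaging. Survival normalized to DMSO (100%) and JQ1 3 μM (0%).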

[29] = tested on: MCF7:CFR; test: Down regulation of n-MYC gene expression in fulvestrant-resistant human MCF7:CFR cells at 100 nM measured after 24 hrs; format: functional, cell-based; summary of the method: as §4
[30] = tested on: MCF7:CFR; test: Down regulation of cyclin-D gene expression in fulvestrant-resistant human MCF7:CFR cells at 100 nM measured after 24 hrs; format: functional, cell-based; summary of the method: as §4
[31] = tested on: MCF7:CFR; test: Down regulation of CLEC3A gene expression in fulvestrant-resistant human MCF7:CFR cells at 100 nM measured after 24 hrs; format: functional, cell-based; summary of the method: as §3
[32] = tested on: MCF7:CFR; test: Down regulation of ESR1 gene expression in fulvestrant-resistant human MCF7:CFR cells at 100 nM measured after 24 hrs; format: functional, cell-based; summary of the method: as §3
[33] = tested on: MCF7:CFR; test: Down regulation of CCDC170 gene expression in fulvestrant-resistant human MCF7:CFR cells at 100 nM measured after 24 hrs; format: functional, cell-based; summary of the method: as §3

CCS(=O)(=O)Nc1cc(-c2cn(C)c3c(=O)[nH]ccc23)cc2c1ccn2C(C)(c1ccccn1)c1ccccn1
active: growth inhibition (GI) [1] Dose-dependent effect | Activity [2] | Activity [3] | Activity [4] | Activity [5] | Activity [6] | Activity [7] | growth inhibition (GI) [8] Dose-dependent effect | Activity [9] | Activity [10] | Activity [11] | growth inhibition (GI) [12] Dose-dependent effect | Activity [13] | Activity [14] | TGI [15] | Activity [16] | Activity [17] | Activity [18] | growth inhibition (GI) [19] Dose-dependent effect | growth inhibition (GI) [20] Dose-dependent effect | growth inhibition (GI) [21] Dose-dependent effect | Activity [22] | Activity [23] | Activity [24] | Activity [25] | Activity [26] | Activity [27] | growth inhibition (GI) [28] | Activity [29] | Activity [30] | Activity [31] | Activity [32] | Activity [33]
